From ChEMBL document CHEMBL2150952 (J Med Chem, 2011)
Calls of active or inactive are those of the source. The rule behind the calls is not given here.

Experiments:
HepG2 = experiment: Ratio IC50 for SCD-1 activity in organic anion transporting polypeptides-deficient human HepG2 cells to IC50 for SCD-1 activity in Sprague-Dawley rat Hepatocytes expressing organic anion transporting polypeptides; format: cell-based
Outline: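 Cellular SCD IC50s measured in human HepG2 cells (lacking active OATPs) and in rat hepatocytes (active OATPs). Hepatocytes preincubated with compound for 15 min at 37 °C, then given 14C-stearic acid (final 0.5 μCi/ml) for 1 h with shaking. Lipids hydrolysed in 2N NaOH at 75 °C, acidified and extracted. Radiolabelled oleic and stearic acid resolved by HPLC with flow scintillation detection. Mean of at least n = 3. HepG2 IC50 divided by hepatocyte IC50.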

Stearoyl-CoA desaturase = target: T1, Stearoyl-CoA desaturase (Homo sapiens, UniProt O00767); experiment: Inhibition of SCD-1 activity in organic anion transporting polypeptides-deficient human HepG2 cells assessed as reduction in [I-14C] stearoyl CoA desaturation by scintillation counting; format: cell-based
T1 sequence (O00767 whole entry): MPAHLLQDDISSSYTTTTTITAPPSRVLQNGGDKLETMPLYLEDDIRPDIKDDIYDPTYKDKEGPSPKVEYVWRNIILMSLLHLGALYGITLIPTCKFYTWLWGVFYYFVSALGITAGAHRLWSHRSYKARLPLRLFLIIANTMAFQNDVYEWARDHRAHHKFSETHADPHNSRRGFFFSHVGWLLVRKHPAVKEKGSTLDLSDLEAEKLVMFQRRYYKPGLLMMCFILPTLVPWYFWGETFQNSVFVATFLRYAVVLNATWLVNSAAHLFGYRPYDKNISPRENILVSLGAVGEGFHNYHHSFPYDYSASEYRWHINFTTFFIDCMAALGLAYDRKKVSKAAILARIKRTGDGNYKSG

Liver = experiment: Ratio drug uptake in liver to harderian gland of C57BL6 mouse at 10 mg/kg, po measured 6 hrs post dose; format: ADME, organism-based; parameters: dose 10 mg/kg, route oral; conditions: in vivo
Outline: (§1)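 Single oral dose of 10 mg/kg in 0.5% methylcellulose to fed C57BL6 mice (n = 2). Animals sacrificed 6 h post dose. Plasma, liver, skin and Harderian gland collected. Tissues homogenized in MeCN/water with internal standard and drug quantified by LC-MS against a standard curve made in blank plasma. Concentration ratio calculated.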

Acyl-CoA desaturase 1 [1] = target: T2, Acyl-CoA desaturase 1 (Rattus norvegicus, UniProt P07308); experiment: Inhibition of SCD-1 activity in Sprague-Dawley rat microsome assessed as reduction in [I-14C] stearoyl CoA desaturation by scintillation counting; format: microsomes
T2 sequence (P07308 whole entry): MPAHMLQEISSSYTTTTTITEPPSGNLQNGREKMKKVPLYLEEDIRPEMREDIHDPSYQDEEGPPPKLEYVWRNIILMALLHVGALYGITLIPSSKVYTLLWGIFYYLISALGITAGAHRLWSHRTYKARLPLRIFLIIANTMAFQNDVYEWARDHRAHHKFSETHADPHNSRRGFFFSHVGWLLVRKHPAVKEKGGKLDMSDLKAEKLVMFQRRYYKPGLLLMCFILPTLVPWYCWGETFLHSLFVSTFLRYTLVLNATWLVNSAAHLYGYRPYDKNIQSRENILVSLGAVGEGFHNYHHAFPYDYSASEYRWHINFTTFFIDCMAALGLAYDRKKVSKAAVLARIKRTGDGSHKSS

Acyl-CoA desaturase 1 [2] = target: T2, Acyl-CoA desaturase 1; experiment: Inhibition of SCD-1 activity in Sprague-Dawley rat Hepatocytes expressing organic anion transporting polypeptides assessed as reduction in [I-14C] […] desaturation by scintillation counting; format: cell-based, Hepatocyte
Outline: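 Rat hepatocytes (4 × 10^6 cells/mL) were preincubated with compound for 15 min at 37 °C/5% CO2. 14C-stearic acid (final 0.5 μCi/mL) was then added for 1 h with shaking. Cells were washed, hydrolyzed in 2N NaOH at 75 °C for 1 h, acidified and extracted. Radiolabeled oleic and stearic acids were quantified by HPLC with flow scintillation detection. Mean of at least n = 3.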

Mus musculus [3] = experiment: Inhibition of SCD activity in liver of diet-induced obese C57BL6 mouse assessed as reduction in desaturation induces at 30 mg/kg, po BID; format: functional, organism-based; parameters: dose 30 mg/kg
Mus musculus [4] = experiment: Antidiabetic activity in diet-induced obese C57BL6 mouse assessed as reduction in body weight gain at 30 mg/kg, po BID; format: functional, organism-based; parameters: dose 30 mg/kg
[5] = Ratio drug uptake in liver to plasma of C57BL6 mouse at 10 mg/kg, po measured 6 hrs post dose; format: ADME, organism-based; parameters: dose 10 mg/kg, route oral; conditions: liver and plasma; outline: as §1

For `Fc1ccc(Br)c(OC2CCN(c3nnc(-c4nn[nH]n4)s3)CC2)c1`, the Ratio IC50 (HepG2) was 4, the IC50 (Stearoyl-CoA desaturase) was 12600 nM and the Ratio (Liver) was 26. The IC50 (Acyl-CoA desaturase 1 [1]) was 34 nM and the IC50 (Acyl-CoA desaturase 1 [2]) was 3070 nM.
For `O=C(O)Cn1nnc(-c2nnc(N3CCC(Oc4cc(F)ccc4Br)CC3)s2)n1`, the inhibition (Mus musculus [3]) was “Active”, the Ratio IC50 (HepG2) was 5 and the IC50 (Stearoyl-CoA desaturase) was 904 nM. The Ratio (Liver) was 40, the IC50 (Acyl-CoA desaturase 1 [1]) was 7 nM and the IC50 (Acyl-CoA desaturase 1 [2]) was 189 nM. The Activity (Mus musculus [4]) was “inactive”.
With `FC(F)(F)c1ccccc1OC1CCN(c2nnc(-c3nn[nH]n3)s2)CC1` the Ratio IC50 (HepG2) was > 14, the Kp at 6 h [5] was 15 and the IC50 (Stearoyl-CoA desaturase) was > 50000 nM. For the same compound, the Ratio (Liver) was 330, the IC50 (Acyl-CoA desaturase 1 [1]) was 276 nM and the IC50 (Acyl-CoA desaturase 1 [2]) was 3470 nM.
